Format in all cases: functional
For experiment [1], the system named is Haemophilus influenzae. The experiment can be described thus: Antimicrobial activity against beta-lactamase-producing Haemophilus influenzae clinical isolate after 18 to 22 hrs by broth microdilution method in presence of beta-lactamase inhibitor BLI-489. The method in brief:
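Haemophilus isolates were tested in Haemophilus test medium by CLSI broth microdilution. Serial piperacillin dilutions carried BLI-489 fixed at 4 μg/ml. Inoculum was 10^5 CFU/ml, incubated 18 to 22 h at 35°C in ambient air. MIC was the lowest concentration completely inhibiting growth by eye.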
A general note: Dilution methods test growth across graded concentrations, often in twofold steps.

In experiment [2] the test system is Moraxella catarrhalis. The experiment can be described thus: Antimicrobial activity against Moraxella catarrhalis clinical isolate after 18 to 22 hrs by broth microdilution method in presence of beta-lactamase inhibitor Tazobactam. The method in brief: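 Piperacillin-tazobactam was tested by CLSI broth microdilution in Mueller-Hinton II broth against clinical isolates. Inoculum was 10^5 CFU/ml, with 18 to 22 h incubation at 35°C in ambient air. MIC was read as the lowest concentration completely inhibiting visible growth.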

In experiment [3] the test system is Enterococcus avium. The experiment can be described thus: Antimicrobial activity against Enterococcus avium clinical isolate after 18 to 22 hrs by broth microdilution method in presence of beta-lactamase inhibitor BLI-489. The essentials:
(§1)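 CLSI broth microdilution in Mueller-Hinton II broth. Piperacillin serial dilutions were combined with BLI-489 held constant at 4 μg/ml. Inoculum was 10^5 CFU/ml. Plates were incubated 18 to 22 h at 35°C in ambient air. MIC was the lowest concentration completely inhibiting growth seen by the unaided eye. Piperacillin-tazobactam interpretive criteria were applied.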

Experiment [4] concerns Bacteroides fragilis. The experiment can be described thus: Antimicrobial activity against Bacteroides fragilis clinical isolate after 18 to 22 hrs by broth microdilution method in presence of beta-lactamase inhibitor BLI-489.
The test system of experiment [5] is Escherichia coli. The experiment can be described thus: Antimicrobial activity against Escherichia coli clinical isolate after 18 to 22 hrs by broth microdilution method in presence of beta-lactamase inhibitor BLI-489. The method in brief:
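CLSI broth microdilution in Mueller-Hinton II broth. Serial dilutions of piperacillin were tested with BLI-489 held at a constant 4 μg/ml. Inoculum was 10^5 CFU/ml. Plates were incubated 18 to 22 h at 35°C in ambient air. MIC was the lowest concentration giving complete growth inhibition by unaided eye.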

In experiment [6] the test system is Escherichia coli. Put plainly: Antimicrobial activity against class A extended spectrum beta-lactamase- and class D OXA- producing Escherichia coli clinical isolate after 18 to 22 hrs by broth microdilution method in presence of beta-lactamase inhibitor Tazobactam.
Experiment [7] has as its system Escherichia coli. The experiment can be described thus: Antimicrobial activity against AmpC beta-lactamase-producing Escherichia coli clinical isolate after 18 to 22 hrs by broth microdilution method in presence of beta-lactamase inhibitor BLI-489. The essentials:
as §1

Experiment [8] has as its system Citrobacter koseri. Put plainly: Antimicrobial activity against Citrobacter koseri clinical isolate after 18 to 22 hrs by broth microdilution method in presence of beta-lactamase inhibitor BLI-489. The essentials: as §1
For experiment [9], the system named is Acinetobacter junii. The experiment can be described thus: Antimicrobial activity against Acinetobacter junii clinical isolate after 18 to 22 hrs by broth microdilution method in presence of beta-lactamase inhibitor BLI-489. The essentials: as §1

Regarding `CCN1CCN(C(=O)N[C@@H](C(=O)N[C@@H]2C(=O)N3[C@@H]2SC(C)(C)[C@@H]3C(=O)O)c2ccccc2)C(=O)C1=O` [PIPERACILLIN], the MIC in [1] and in experiment [2] was at most 0.004 µg/mL in each case. For the same molecule, the MIC50 in [1] was at most 0.004 µg/mL; in [2], at most 0.004 µg/mL; in experiment [3], 8 µg/mL; in experiment [4], 0.25 µg/mL; in experiment [5], 64 µg/mL; in [6], 1 µg/mL. For the same molecule, the values for the MIC50 in [7], in experiment [8] and in [9] were 2 µg/mL, 2 µg/mL and 4 µg/mL, respectively. Besides, the MIC90 is at most 0.004 µg/mL in experiment [1]; 0.008 µg/mL in [2]; 32 µg/mL in [3]; 0.5 µg/mL in experiment [4]; 128 µg/mL in experiment [5]; 2 µg/mL in experiment [6]. For the same molecule, the MIC90 amounted to 16 µg/mL in experiment [7], 8 µg/mL in [8] and 16 µg/mL in experiment [9].
